From PubChem BioAssay
A selection: hits, their analogues and other compounds. The true share with any hit is near 3.5%.
RGS4 pot: RGS4 potentiators or activators, primary screen, cell-based, HEK293 M3R inducible RGS4, calcium flux | AID 463111, 2010 | carbachol calcium flux Fluo4; active compounds read low | 0.92% of 310,000 active | B-score at 10 µM;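 active = B-score of the integrated calcium signal more than 4 SD below the library mean, with starting fluorescence not abnormally high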;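 also: negative B-score means reduced calcium response which marks RGS4 activation or potentiation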
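Assay system: HEK293 FlpIn-TREx cells, stable M3R, doxycycline-inducible RGS4 / Probe or stimulus: carbachol, ECmax concentration / Times: overnight RGS4 induction, 30 min dye load 37 °C, 20 min compound RT / Signal: kinetic calcium fluorescence imaging with Fluo4-AM dye, 2 µM / Measure: Agonist-evoked peak-minus-minimum fluorescence over baseline, integrated ratio, B score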
MrgX1 agonist: agonists of human MrgX1 receptor, primary screen, HEK293 cells, Fluo-4 calcium flux; Mas-related G-protein coupled receptor member X1 (Homo sapiens), Q96LB2; Fluo-4 calcium fluorescence, agonist mode; active compounds read high; B-score at 10 µM; 0.44% of 310,000 active; AID 588627, 2011;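 active = calcium response B-score plate-corrected fluorescence ratio at least 3 library SD, with starting fluorescence B-score inside 5 SD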
Target sequence (Q96LB2 whole entry, looked up): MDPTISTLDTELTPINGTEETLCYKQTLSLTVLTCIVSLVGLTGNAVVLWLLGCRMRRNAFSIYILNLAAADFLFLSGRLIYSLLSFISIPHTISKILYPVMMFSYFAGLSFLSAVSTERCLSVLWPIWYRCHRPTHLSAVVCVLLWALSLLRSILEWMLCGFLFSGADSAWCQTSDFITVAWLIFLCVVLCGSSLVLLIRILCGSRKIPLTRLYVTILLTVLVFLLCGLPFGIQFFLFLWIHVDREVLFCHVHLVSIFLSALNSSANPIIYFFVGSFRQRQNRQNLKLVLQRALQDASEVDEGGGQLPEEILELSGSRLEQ
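Test system: HEK293 cells stably expressing human MrgX1 receptor; Input: fifteen thousand cells per well; Dosing: compound delivered in addition one of three; Schedule: overnight seeding, then 1 h dark dye loading; Technique: Fluo-4 NW calcium fluorescence; Measure: B-scored fluorescence response ratio; Controls: positive and negative controls per plate.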
MrgX1 antag: antagonists of human MrgX1 receptor, primary screen, HEK293 cells, Fluo-4 calcium flux | AID 588676, 2011 | B-score at 10 µM | Mas-related G-protein coupled receptor member X1 (Homo sapiens), Q96LB2 | BAM8-22 antagonism; active compounds read low | 1.3% of 310,000 active;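 active = calcium-response B-score plate-corrected more than 3 library SD below zero, starting fluorescence within 5 deviations, no agonist response on first addition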;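 also: peak minus trough fluorescence over baseline after final BAM8-22 challenge near maximal dose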
MrgX1 PAM: positive allosteric modulators of MrgX1, primary screen, HEK293 cells, Fluo-4 calcium flux | B-score at 10 µM | AID 588675, 2011 | 0.63% of 310,000 active | FDSS; active compounds read high;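 active = plate-corrected calcium response at least 3 library SD above typical, normal starting fluorescence, not activating the receptor alone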;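 also: compound read alongside a low EC10 to EC30 dose of BAM8-22 agonist; peak minus trough fluorescence over baseline measured at the second addition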
RGS4 inh: RGS4 inhibitors, primary screen, cell-based, HEK293 M3R inducible RGS4, calcium flux. 0.45% of 310,000 active. B-score at 10 µM. Fluo-4 calcium flux; active compounds read high; triggered by carbachol at its EC20. Regulator of G-protein signaling 4 (Homo sapiens), P49798. AID 463165, 2010;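 active = B-score, a plate-corrected calcium signal, over three deviations above library mean, with baseline fluorescence within five deviations of library mean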;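 also: RGS4 expression induced by doxycycline in cells with stable M3 receptor; B-score is computed from the integrated fluorescence ratio over baseline after carbachol; higher B-score means a larger calcium signal and so more RGS4 inhibition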
Target sequence (P49798 whole entry, looked up): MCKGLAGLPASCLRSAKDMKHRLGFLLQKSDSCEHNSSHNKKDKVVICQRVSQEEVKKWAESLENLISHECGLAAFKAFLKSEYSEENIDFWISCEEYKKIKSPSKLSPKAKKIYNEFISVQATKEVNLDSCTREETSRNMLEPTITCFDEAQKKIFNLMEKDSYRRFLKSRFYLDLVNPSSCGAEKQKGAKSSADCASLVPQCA
RGS4 block valid: enhanced carbachol calcium response, M3R/RGS4 cells, RGS4 inhibitor project, cell-based, validation screen, HEK293 M3R/RGS4, calcium flux; shares compounds with RGS4 inh; carbachol calcium Fluo-4 fluorescence; carbachol added at its EC20; 0 = buffer wells, 100 = carbachol control; calcium response, % at 10 µM; 65% of 1,700 active; AID 492999, 2010;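 active = duplicate-averaged calcium response above the buffer-only control mean plus 5 SD of those controls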;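 also: integrated fluorescence ratio F max minus min over baseline F0; higher response in RGS4-induced cells means RGS4 inhibition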
M3R Ca ctr: carbachol calcium response in non-induced M3R cells, confirmation, counter-screen for RGS4 inhibitor project, cell-based, HEK293 M3R. AID 493000, 2010. activity (percent), % at 10 µM. carbachol calcium Fluo-4; submaximal (EC20) carbachol stimulus; buffer wells 0%, carbachol control wells 100%. 20% of 1,900 active. shares compounds with RGS4 inh; call rule not given here;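 also: RGS4 induction absent so cells express M3R without RGS4; higher means more calcium signal and flags a non-specific hit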
M3R basal Ca ctr: second counter-screen for RGS4 inhibitors: non-induced cells without carbachol. shares compounds with RGS4 inh. HEK293 M3R/RGS4 non-induced, Fluo-4 calcium, no carbachol; normalised: buffer wells 0%, carbachol wells 100%. calcium response (agonist-mode artifact), % at 10 µM. 22% of 1,900 active. AID 493001;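 active = duplicate-averaged calcium rise in uninduced cells above buffer wells' mean plus 5 SD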
Each line names hits and unclear results; the compound was inactive in the other large screens (follow-up assays come after a bar, where shown).

COc1ccccc1N1CCN(C(=O)c2oc3cc(C)c(C)cc3c2C)CC1	none (no result: MrgX1 agonist, MrgX1 antag, MrgX1 PAM)
Cc1cc(C)c2nc(NNC(=O)c3ccc(S(=O)(=O)N4CCCC(C)C4)cc3)sc2c1 (stereo unspecified)	none
CN(c1ccccc1)c1ccc(/C=C/[N+](=O)[O-])cc1	RGS4 inh 6.1 | RGS4 block valid 32% | M3R Ca ctr inactive | M3R basal Ca ctr 108%
CCc1cc2ccccc2nc1SCC(=O)N1CCN(C(=O)c2ccco2)CC1	none (no result: MrgX1 agonist, MrgX1 antag, MrgX1 PAM)
Cc1ccc(S(=O)(=O)N2CCCOC2CNC(=O)C(=O)NC2CCCC2)cc1 (stereo unspecified)	none | RGS4 block valid inactive | M3R Ca ctr inactive | M3R basal Ca ctr inactive
CC(=O)Nc1ccc2c(c1)nc(CCNC(=O)c1ccco1)n2C	none | RGS4 block valid inactive | M3R Ca ctr inactive | M3R basal Ca ctr inactive
CC1CCCCC1NC(=O)c1cccc(S(=O)(=O)N2CCN(C)CC2)c1 (stereo unspecified)	none
CCOC(=O)c1ccccc1NC(=O)c1ccc(N(C)S(C)(=O)=O)cc1	none
c1ccc(-c2nc3ccccc3[nH]2)nc1	none
COc1cc(/C=C(/C(=O)c2cccs2)c2nc3ccccc3[nH]2)cc(OC)c1O	RGS4 inh 22 | RGS4 block valid 88% | M3R Ca ctr 41% | M3R basal Ca ctr inactive
Cc1cc(N=Cc2cc(Cl)ccc2O)no1	RGS4 inh 5.69 | RGS4 block valid 7.0% | M3R Ca ctr 30.5% | M3R basal Ca ctr inactive
CCC(C(=O)N1CCOCC1)n1nc(C)c2c(C)n(-c3ccccc3)nc2c1=O (stereo unspecified)	RGS4 inh 8.97 | RGS4 block valid 5.0% | M3R Ca ctr inactive | M3R basal Ca ctr inactive
O=C1ON=C(c2ccccc2)/C1=C/c1ccc(O)cc1	RGS4 inh 11 | RGS4 block valid 24% | M3R Ca ctr inactive | M3R basal Ca ctr 22%
CCCCn1c(SCC(=O)NCc2ccccc2)nc2ccc(N3CCOCC3)cc2c1=O	none | RGS4 block valid inactive | M3R Ca ctr inactive | M3R basal Ca ctr inactive
CCC1C(=O)N=C(SCC(=O)Nc2ccc(C)cc2)N(c2ccccc2)C1=O (stereo unspecified)	none
CC(=O)Oc1ccc([C@@H]2COc3c(ccc4c3C=CC(C)(C)O4)C2)c(OC(C)=O)c1	RGS4 inh 6.12 | RGS4 block valid 17.0% | M3R Ca ctr inactive | M3R basal Ca ctr inactive
CCC(C)(C(=O)NC1CCCC1)N(C)C(=O)c1ccccn1 (stereo unspecified)	none
NNc1ccc(Cc2ccc(Cl)cc2Cl)nn1	none
COc1cc2c(cc1OC)CN(CCC(=O)c1ccc(Br)cc1)CC2	RGS4 inh 21 | RGS4 block valid 54% | M3R Ca ctr inactive | M3R basal Ca ctr 28%
Cc1ccccc1N=C1NC(=O)/C(=C/c2cccnc2)S1	none | M3R Ca ctr 46% | M3R basal Ca ctr inactive
O=C1C2C3c4ccccc4C(c4ccccc43)C2C(=O)N1CN1CCOCC1 (stereo unspecified)	none
Cc1csc2nc(SCC(=O)N3CCN(c4ccccc4)CC3)[nH]c(=O)c12	none
CCCCCc1cc(O)c2c(C)cc(=O)oc2c1	none
CCOC(=O)[C@@H]1[C@H]2COc3ccccc3[C@H]2N2C(=O)N(c3ccc(Cl)cc3)C(=O)[C@@]12C	RGS4 inh 6.01 | RGS4 block valid 15.5% | M3R Ca ctr inactive | M3R basal Ca ctr inactive
Cc1c(C(=O)N2CCC(C(N)=O)CC2)oc2ccc(Br)cc12	none
Cc1ccc(CN(C)C(=O)c2cc(COc3ccc(F)cc3Cl)on2)o1	none
CCCCN(C(=O)c1ccc([N+](=O)[O-])o1)c1c(N)n(CCCC)c(=O)[nH]c1=O	none
COc1ccc(C(=O)Nc2nnc(-c3ccccc3)o2)cc1OC	none
Oc1ccc(-c2csc(-c3ccccc3)n2)cc1O	RGS4 inh 5.83 | RGS4 block valid 23.5% | M3R Ca ctr inactive | M3R basal Ca ctr inactive
O=C(CNc1ccc(Br)cc1)c1ccc(O)cc1	RGS4 inh 9.6 | RGS4 block valid 22% | M3R Ca ctr inactive | M3R basal Ca ctr inactive
COc1cccc(C(=O)O/N=C(\N)Cc2ccc(Cl)cc2)c1	RGS4 inh 8.8 | RGS4 block valid 7.5% | M3R Ca ctr inactive | M3R basal Ca ctr inactive
Nc1nc(Cl)cc(N2CCC(c3cc(-c4ccc(Cl)cc4Cl)n[nH]3)CC2)n1	RGS4 inh 7.3 | RGS4 block valid 16% | M3R Ca ctr inactive | M3R basal Ca ctr inactive
COc1cc(C=C(C(C)=O)C(C)=O)ccc1O	RGS4 inh 5.41 | RGS4 block valid 6.0% | M3R Ca ctr inactive | M3R basal Ca ctr inactive
O=c1[nH]c(/C=C/c2ccc([N+](=O)[O-])cc2)c([N+](=O)[O-])c(=O)[nH]1	none | RGS4 block valid inactive | M3R Ca ctr inactive | M3R basal Ca ctr inactive
CCOC(=O)c1c(-c2ccc(C)o2)csc1NC(=O)CSc1nncs1	RGS4 inh 13 | RGS4 block valid 11% | M3R Ca ctr inactive | M3R basal Ca ctr inactive
CCCCn1c(SCC(=O)N2CCOCC2)nnc1-c1ccoc1C	none
COc1ccc(C(=O)/C=C/c2cc(C(=O)O)cc3c2OCOC3)c(O)c1	RGS4 inh 23.6 | RGS4 block valid 64.5% | M3R Ca ctr 69.5% | M3R basal Ca ctr inactive
CCc1nnc(NS(=O)(=O)c2ccc(N=Cc3c(C)[nH]n(-c4ccc(C)c(C)c4)c3=O)cc2)s1	none | RGS4 block valid inactive | M3R Ca ctr inactive | M3R basal Ca ctr inactive
CCOc1ccc(-c2nc3c(s2)CCc2onc(-c4ccc(OC)cc4)c2-3)cc1	none
CCOc1ccc(C(=O)Nc2nnc(NC(=S)Nc3ccccc3)s2)cc1	RGS4 inh 4.9 | RGS4 block valid 10% | M3R Ca ctr inactive | M3R basal Ca ctr inactive
COCCNC(=O)c1ccc(CN2CCC(Cc3ccccc3)CC2)cc1	none
CC(=O)C1=C(O)C(=O)N(c2cc(C(C)(C)C)on2)C1c1ccc(C(C)C)cc1 (stereo unspecified)	none | RGS4 block valid inactive | M3R Ca ctr inactive | M3R basal Ca ctr 56%
